Experimental data as given in ChEMBL document CHEMBL1126896, “Preparation and anti-HIV activity of O-acylated heparin and dermatan sulfate derivatives with low anticoagulant effect” (J Med Chem, 1993).

How the values were obtained:
MT4 [1] = test: Effective concentration to achieve 50% protection of MT-4 cells against the cytopathic effect of HIV-2; format: functional, cell-based; details: Homo sapiens, MT4; read-out: EC50
MT4 [2] = test: Selectivity index for CC50 (cytotoxic concentration based on reduction of viability of mock-infected MT-4 cells) to that of EC50 against HIV-2; format: functional
Procedure, shortened: (§1)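 MT-4 cells at 3 × 10^5 cells/mL were infected with HIV-1 IIIB or HIV-2 ROD at 100 CCID50/mL, or mock-infected, alongside serial compound dilutions. Viability was read by MTT after 5 days at 37 °C. CC50 comes from mock-infected cells and EC50 from protection against cytopathicity. Index = CC50/EC50.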

MT4 [3] = test: Selectivity index for CC50 (cytotoxic concentration based on the reduction of the viability of mock-infected MT-4 cells) to that of EC50 against HIV-1; format: functional; procedure, shortened: as §1
[4] = In vitro anticoagulant activity determined by clotting test of activated partial thromboplastin time (APTT) on a pool of human plasma; format: functional
Procedure, shortened: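 Activated partial thromboplastin time clotting test on pooled human plasma, run on an automatic coagulometer. Activities were calculated according to the European Pharmacopoeia.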

MT4 [5] = test: Effective concentration to achieve 50% protection of MT-4 cells against the cytopathic effect of HIV-1; format: functional, cell-based; details: Homo sapiens, MT4; read-out: EC50
HuT78 = test: Giant-cell formation between persistently HIV-1 infected HUT-78 cells and uninfected MOLT-4 cells; format: functional, cell-based
Procedure, shortened: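 MOLT-4 cells were co-cultured with an equal number of HUT-78 cells persistently infected with HIV-1 IIIB or HIV-2 ROD, with varying compound concentrations. Syncytia were counted by flow cytofluorography after 24 h. EC50 is the concentration giving 50% protection against giant-cell formation.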

[6] = Homo sapiens, HuT78, read-out: EC50

Structure (SMILES) | EC50 (MT4 [1]) [µg/mL] | Selectivity index (MT4 [2]) | Selectivity index (MT4 [3]) | APTT [4] [IU mg-1] | EC50 (MT4 [5]) [µg/mL] | EC50 (HuT78; [6]) [µg/mL] | EC50 (HuT78; hut78) [µg/mL]
CCCCOC(=O)/C=C(\COC(=O)CCC)OC1OC(COS(=O)(=O)[O-])C(OC2OC(C(=O)OCCCC)C(OC3OC(COS(=O)(=O)[O-])C(OC4OC(C(=O)OCCCC)C(OC5OC(COS(=O)(=O)[O-])C(O)C(OC(=O)CCC)C5NC(C)=O)C(OC(=O)CCC)C4OS(=O)(=O)[O-])C(OC(=O)CCC)C3NC(C)=O)C(OC(=O)CCC)C2OS(=O)(=O)[O-])C(OC(=O)CCC)C1NC(C)=O.[Na+].[Na+].[Na+].[Na+].[Na+] (configuration not stated) | 2.6 | >192 | >217 | 1.3 | 2.3 | 15 | 15
O=C([O-])/C=C(\COC(=O)c1ccccc1)OC1OC(COS(=O)(=O)[O-])C(OC2OC(C(=O)[O-])C(OC3OC(COS(=O)(=O)[O-])C(OC4OC(C(=O)[O-])C(OC5OC(COS(=O)(=O)[O-])C(O)C(OC(=O)c6ccccc6)C5NS(=O)(=O)[O-])C(OC(=O)c5ccccc5)C4OS(=O)(=O)[O-])C(OC(=O)c4ccccc4)C3NS(=O)(=O)[O-])C(OC(=O)c3ccccc3)C2OS(=O)(=O)[O-])C(OC(=O)c2ccccc2)C1NS(=O)(=O)[O-].[Na+].[Na+].[Na+].[Na+].[Na+].[Na+].[Na+].[Na+].[Na+].[Na+].[Na+] (configuration not stated) | 0.2 | >2500 | >5000 | 8 | 0.1 | 3 | 
O=C([O-])/C=C(\COC(=O)CCC(=O)[O-])OC1OC(COS(=O)(=O)[O-])C(OC2OC(C(=O)[O-])C(OC3OC(COS(=O)(=O)[O-])C(OC4OC(C(=O)[O-])C(OC5OC(COS(=O)(=O)[O-])C(O)C(OC(=O)CCC(=O)[O-])C5NS(=O)(=O)[O-])C(OC(=O)CCC(=O)[O-])C4OS(=O)(=O)[O-])C(OC(=O)CCC(=O)[O-])C3NS(=O)(=O)[O-])C(OC(=O)CCC(=O)[O-])C2OS(=O)(=O)[O-])C(OC(=O)CCC(=O)[O-])C1NS(=O)(=O)[O-].[Na+].[Na+].[Na+].[Na+].[Na+].[Na+].[Na+].[Na+].[Na+].[Na+].[Na+].[Na+].[Na+].[Na+].[Na+].[Na+].[Na+] (configuration not stated) | 5 | >100 | >2500 | 3.1 | 0.2 | > 100 | 
CCCCCC(=O)OCC1OC(OC2C(C(=O)[O-])OC(OC3C(NC(C)=O)C(OC4C(C(=O)[O-])OC(C)C(OC(=O)CCCCC)C4O)OC(COC(=O)CCCCC)C3OS(=O)(=O)[O-])C(OC(=O)CCCCC)C2OC(=O)CCCCC)C(NC(C)=O)C(OC)C1OS(=O)(=O)[O-].[Na+].[Na+].[Na+].[Na+] (configuration not stated) | 5.4 | 17.5 | 4 | 3.4 | 19.4 | 41 | 
CCCC(=O)OCC1OC(OC2C(C(=O)[O-])OC(OC3C(NC(C)=O)C(OC4C(C(=O)[O-])OC(C)C(OC(=O)CCC)C4O)OC(COC(=O)CCC)C3OS(=O)(=O)[O-])C(OC(=O)CCC)C2OC(=O)CCC)C(NC(C)=O)C(OC)C1OS(=O)(=O)[O-].[Na+].[Na+].[Na+].[Na+] (configuration not stated) | 18 | 25 | 8 | 3.7 | 54.2 | > 100 | 
CCCCCC(=O)O[C@@H]1[C@@H](OC(C)=O)[C@H](O[C@H]2[C@H](OS(=O)(=O)[O-])[C@@H](NS(=O)(=O)[O-])[C@@H](O[C@H]3[C@H](OC(=O)CCCCC)[C@@H](OS(=O)(=O)[O-])[C@H](O[C@H]4[C@H](OC(=O)CCCCC)[C@@H](CO)O[C@@H]4COS(=O)(=O)[O-])O[C@H]3C(=O)[O-])O[C@@H]2COS(=O)(=O)[O-])O[C@H](C(=O)[O-])[C@H]1O[C@H]1O[C@H](COS(=O)(=O)[O-])[C@@H](O[C@@H]2O[C@@H](C(=O)[O-])[C@@H](O)[C@H](OC(=O)CCCCC)[C@H]2OC(C)=O)[C@H](OC(=O)CCCCC)[C@H]1NC(C)=O.[Na+].[Na+].[Na+].[Na+].[Na+].[Na+].[Na+].[Na+].[Na+] | 5.4 | 9 | <1 | 4 | > 100 | 8.9 | 
